From ChEMBL document CHEMBL1649455, “Antimicrobial susceptibility and mechanisms of resistance in Shigella and Salmonella isolates from children under five years of age with diarrhea in rural Mozambique” (2009)

What was measured:
Salmonella sp. [1] = assay: Antimicrobial activity against Salmonella spp. harboring oxa-5-like gene assessed as resistant isolates by disk diffusion method; assay type: functional
In short: (§1)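 Resistance genes were sought by PCR in isolates fully resistant to the matching antibiotic. One colony was boiled 10 min in water to make template. PCR used […] each primer, 0.4 mM dNTPs and Taq, for 30 cycles of 94°C 1 min, primer-specific annealing 1 min and 72°C 1 min, then 72°C for 10 min. Products were run on 1.5% agarose gels with ethidium bromide.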

Salmonella sp. [2] = assay: Antimicrobial activity against Salmonella spp. harboring oxa-2-like gene assessed as resistant isolates by disk diffusion method; assay type: functional
Salmonella sp. [3] = assay: Antimicrobial activity against Salmonella spp. harboring carb-like gene assessed as resistant isolates by disk diffusion method; assay type: functional; in short: as §1
Shigella flexneri [4] = assay: Antimicrobial activity against Shigella flexneri harboring oxa-5-like gene assessed as resistant isolates by disk diffusion method; assay type: functional; in short: as §1
Shigella flexneri [5] = assay: Antimicrobial activity against Shigella flexneri harboring oxa-2-like gene assessed as resistant isolates by disk diffusion method; assay type: functional; in short: as §1
[6] = Antimicrobial activity against Salmonella enterica serovar Virchow assessed as resistant isolates by disk diffusion method; assay type: functional, Salmonella enterica subsp. enterica serovar Virchow
In short: (§2)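 Isolates came from rectal swabs of children under five seen at MDH between July 2001 and July 2003. There were 109 Shigella and 40 Salmonella. Swabs were cultured on MacConkey, Salmonella-Shigella and XLD agars. Identity was confirmed biochemically and by API-20E. Shigella serogroups were assigned by slide agglutination. Salmonella serotypes were assigned with somatic and flagellar antisera.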

[7] = Antimicrobial activity against Salmonella enterica serovar Infantis assessed as resistant isolates by disk diffusion method; assay type: functional, Salmonella enterica subsp. enterica serovar Infantis; in short: as §2
Salmonella sp. [8] = assay: Antimicrobial activity against Salmonella spp. harboring oxa-1-like gene assessed as resistant isolates by disk diffusion method; assay type: functional; in short: as §1
Salmonella enterica = assay: Antimicrobial activity against Salmonella enterica clinical isolates assessed as resistant isolates by disk diffusion method; assay type: functional; in short: as §2
Shigella sonnei [9] = assay: Antimicrobial activity against Shigella sonnei assessed as resistant isolates by disk diffusion method; assay type: functional; in short: as §2
Shigella flexneri [10] = assay: Antimicrobial activity against Shigella flexneri harboring carb-like gene assessed as resistant isolates by disk diffusion method; assay type: functional; in short: as §1
Salmonella sp. [11] = assay: Antimicrobial activity against Salmonella spp. harboring shv-like gene assessed as resistant isolates by disk diffusion method; assay type: functional; in short: as §1
Shigella flexneri [12] = assay: Antimicrobial activity against Shigella flexneri assessed as resistant isolates by disk diffusion method; assay type: functional; in short: as §2
Salmonella sp. [13] = assay: Antimicrobial activity against Salmonella spp. harboring tem-like gene assessed as resistant isolates by disk diffusion method; assay type: functional
Shigella flexneri [14] = assay: Antimicrobial activity against Shigella flexneri harboring oxa-1-like gene assessed as resistant isolates by disk diffusion method; assay type: functional; in short: as §1
Shigella flexneri [15] = assay: Antimicrobial activity against Shigella flexneri harboring shv-like gene assessed as resistant isolates by disk diffusion method; assay type: functional
Shigella flexneri [16] = assay: Antimicrobial activity against Shigella flexneri harboring tem-like gene assessed as resistant isolates by disk diffusion method; assay type: functional
Salmonella typhimurium = assay: Antimicrobial activity against Salmonella enterica serovar Typhimurium assessed as resistant isolates by disk diffusion method; assay type: functional, Salmonella enterica subsp. enterica serovar Typhimurium; in short: as §2
Shigella sonnei [17] = assay: Antimicrobial activity against Shigella sonnei harboring tetG gene assessed as resistant isolates by disk diffusion method; assay type: functional; in short: as §1
Shigella sonnei [18] = assay: Antimicrobial activity against Shigella sonnei harboring tetB gene assessed as resistant isolates by disk diffusion method; assay type: functional; in short: as §1
Shigella flexneri [19] = assay: Antimicrobial activity against Shigella flexneri harboring tetA gene assessed as resistant isolates by disk diffusion method; assay type: functional
Shigella flexneri [20] = assay: Antimicrobial activity against Shigella flexneri harboring tetB gene assessed as resistant isolates by disk diffusion method; assay type: functional
Salmonella sp. [21] = assay: Antimicrobial activity against Salmonella spp. harboring tetG gene assessed as resistant isolates by disk diffusion method; assay type: functional
Salmonella sp. [22] = assay: Antimicrobial activity against Salmonella spp. harboring tetA gene assessed as resistant isolates by disk diffusion method; assay type: functional
Shigella sonnei [23] = assay: Antimicrobial activity against Shigella sonnei harboring tetA gene assessed as resistant isolates by disk diffusion method; assay type: functional
Shigella flexneri [24] = assay: Antimicrobial activity against Shigella flexneri harboring tetG gene assessed as resistant isolates by disk diffusion method; assay type: functional; in short: as §1
Salmonella sp. [25] = assay: Antimicrobial activity against Salmonella spp. harboring tetB gene assessed as resistant isolates by disk diffusion method; assay type: functional
Salmonella sp. [26] = assay: Antimicrobial activity against Salmonella spp. harboring floR-like gene assessed as resistant isolates by disk diffusion method; assay type: functional
Shigella flexneri [27] = assay: Antimicrobial activity against Shigella flexneri harboring cmlA-like gene assessed as resistant isolates by disk diffusion method; assay type: functional
Salmonella sp. [28] = assay: Antimicrobial activity against Salmonella spp. harboring CAT gene assessed as resistant isolates by disk diffusion method; assay type: functional
Shigella flexneri [29] = assay: Antimicrobial activity against Shigella flexneri harboring floR-like gene assessed as resistant isolates by disk diffusion method; assay type: functional; in short: as §1
Shigella flexneri [30] = assay: Antimicrobial activity against Shigella flexneri harboring CAT gene assessed as resistant isolates by disk diffusion method; assay type: functional
Salmonella sp. [31] = assay: Antimicrobial activity against Salmonella spp. harboring cmlA-like gene assessed as resistant isolates by disk diffusion method; assay type: functional

CC1(C)S[C@@H]2[C@H](NC(=O)[C@H](N)c3ccccc3)C(=O)N2[C@H]1C(=O)O [AMPICILLIN]
Activity (Salmonella sp. [1]): 20%
Activity (Salmonella sp. [2]): 0%
Activity (Salmonella sp. [3]): 0%
Activity (Shigella flexneri [4]): 2%
Activity (Shigella flexneri [5]): 5%
Activity [6]: 0%
Activity [7]: 0%
Activity (Salmonella sp. [8]): 0%
Activity (Salmonella enterica): 25%
Activity (Shigella sonnei [9]): 0%
Activity (Shigella flexneri [10]): 0%
Activity (Salmonella sp. [11]): 0%
Activity (Shigella flexneri [12]): 66%
Activity (Salmonella sp. [13]): 70%
Activity (Shigella flexneri [14]): 90%
Activity (Shigella flexneri [15]): 2%
Activity (Shigella flexneri [16]): 5%
Activity (Salmonella typhimurium): 67%

CN(C)[C@@H]1C(O)=C(C(N)=O)C(=O)[C@@]2(O)C(O)=C3C(=O)c4c(O)cccc4[C@@](C)(O)[C@H]3C[C@@H]12 [TETRACYCLINE]
Activity (Shigella sonnei [17]): 36%
Activity [6]: 0%
Activity [7]: 0%
Activity (Shigella sonnei [18]): 0%
Activity (Salmonella enterica): 25%
Activity (Shigella sonnei [9]): 93%
Activity (Shigella flexneri [12]): 64%
Activity (Shigella flexneri [19]): 2%
Activity (Shigella flexneri [20]): 98%
Activity (Salmonella sp. [21]): 0%
Activity (Salmonella sp. [22]): 33%
Activity (Shigella sonnei [23]): 71%
Activity (Shigella flexneri [24]): 22%
Activity (Salmonella typhimurium): 0%
Activity (Salmonella sp. [25]): 0%

O=C(N[C@H](CO)[C@H](O)c1ccc([N+](=O)[O-])cc1)C(Cl)Cl [CHLORAMPHENICOL]
Activity (Salmonella sp. [26]): 83%
Activity (Shigella flexneri [27]): 2%
Activity (Salmonella sp. [28]): 67%
Activity [6]: 0%
Activity [7]: 0%
Activity (Salmonella enterica): 25%
Activity (Shigella sonnei [9]): 0%
Activity (Shigella flexneri [29]): 0%
Activity (Shigella flexneri [12]): 61%
Activity (Shigella flexneri [30]): 89%
Activity (Salmonella sp. [31]): 33%
Activity (Salmonella typhimurium): 22%
